From paper PMC3523195 (Bioorganic & medicinal chemistry, 2011)
Marks after values point to notes of the source that are not given here.

Assays:
[1] = system: melanized C. neoformans var. grubii; test: halo assay; type: cell-based, Cryptococcus neoformans var. grubii (MAT α, H99 serotype A); conditions: for Halo diameter: var. grubii
Summary of the method: (§1)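 Paper disks (6.5 mm) were loaded from DMSO stock solutions and air-dried 3 h at RT, then placed on lawns of target cells. The medium was defined minimal agar with 1 mM L-dopa, dopamine or epinephrine to give melanized cells. Doses were 20 μg/disk test compound, or 10 μg test compound with or without 2 μg amphotericin B per disk. Plates ran 6–8 days at 30 °C, and halo diameter (mm) and clarity were recorded.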

[2] = system: melanized C. neoformans var. gattii; test: halo assay; type: cell-based, Cryptococcus neoformans var. gattii (MAT α, serotype B)
Summary of the method: as §1

[3] = system: C. neoformans var. grubii; test: microtiter plate assay of melanization in liquid medium; type: cell-based, Cryptococcus neoformans var. grubii; conditions: for Melanization of treated cells, observed visually: 10 days, 30 °C
[4] = system: laccase and melanin formation in C. neoformans; conditions: cited from earlier work
[5] = 20 μg/disk, 1 mM L-dopa, 30 °C, 6 to 8 days
[6] = 10 μg per disk, 1 mM L-dopa, 6 days
[7] = 20 μg per disk, 1 mM L-dopa in minimal medium, 6 to 8 days
[8] = 20 μg per disk, 1 mM dopamine in minimal medium, 6 to 8 days
[9] = 20 μg per disk, 1 mM epinephrine in minimal medium, 6 to 8 days

Q: What does the source list for `CC[C@H]1CCCC[C@@]2(C[C@@H]3CC[C@@H]4[C@H](C(=O)OCCCCCCCCCCCCCCCC(=O)N(CCCN)CCCCN)[C@]5(CCC[C@@H](C)O5)NC(=[N+]34)N2)O1.[Cl-]` [compound 1, ptilomycalin A]?
A: Appearance of the halo surrounding the disk ([1]; 10 μg per disk, alone, 1 mM L-dopa): presence of non-melanized cells on the halo surrounding the disk; Appearance of the halo surrounding the disk [1, 5]: a halo of non-melanized cells were observed; Interaction with AMB in halo assay ([1]; 1 10 μg combined with AMB 2 μg per disk, 1 mM L-dopa): synergizes the fungicidal activity of AMB; Halo diameter [1, 6]: 13.5 ^b mm; Halo diameter [1, 7]: 17 ^c mm; Halo diameter [1, 8]: 15 ^c mm; Halo diameter [1, 9]: 12 ^c mm; Halo diameter [2, 6]: 9.50 ^b mm; Halo diameter [2, 7]: 17 ^c mm; Halo diameter [2, 8]: 18 ^c mm; Halo diameter [2, 9]: 12 ^c mm; Melanization of treated cells, observed visually ([3]; 0.8 μg/mL, 1 mM catecholamine (epinephrine, dopamine or L-dopa)): only non-melanized cells grew; Melanization of treated cells ([3]; 0.8 μg/mL, after 21 days): remained non-melanized

Q: With `C[C@@H](c1ncncc1F)[C@](O)(Cn1cncn1)c1ccc(F)cc1F` [voriconazole] as the compound, how does the “Inhibition of laccase and consequent melanin formation in C. neoformans” value [4] read?
A: inhibition of laccase and consequent melanin formation

Q: With `O=C(O)CNCP(=O)(O)O` [glyphosate] as the compound, how does the “Inhibitory activity on growth or melanization” value ([3]; 200 μg/mL, under the authors' conditions) read?
A: no significant inhibitory activity

Q: What about the “Melanization of treated cells, observed visually” value (“Melanization … observed visually” for short) ([3]; 200 μg/mL, 1 mM catecholamine) of the same compound?
A: growth of melanized cells was observed

Q: What about the “Inhibition of melanization of C. neoformans” value [4] of the same compound?
A: reported to inhibit melanization

Q: With `C[C@@H]1[C@H](O)[C@@H](C)/C=C/C=C/C=C/C=C/C=C/C=C/C=C/[C@H](O[C@@H]2O[C@H](C)[C@@H](O)[C@H](N)[C@@H]2O)C[C@@H]2O[C@](O)(C[C@@H](O)C[C@@H](O)[C@H](O)CC[C@@H](O)C[C@@H](O)CC(=O)O[C@H]1C)C[C@H](O)[C@H]2C(=O)O` [AMB, amphotericin B, reference compound] as the compound, how does the “Appearance of the halo surrounding the disk” value ([1]; 2 μg per disk, alone, 1 mM L-dopa) read?
A: clear zone of inhibition

Q: What about the “Appearance of the halo surrounding the disk” value [1, 5] of the same compound?
A: very clear zone of inhibition

Q: And the “Melanization … observed visually” value ([3]; 0.0625 μg/mL, 1 mM catecholamine)?
A: growth of melanized cells was observed

Q: For `Clc1ccc(COC(Cn2ccnc2)c2ccc(Cl)cc2Cl)c(Cl)c1` (stereo not drawn) [MCZ, miconazole], which “Melanization … observed visually” value ([3]; 0.5 μg/mL, 1 mM catecholamine) is on record?
A: growth of melanized cells was observed
